# Laboratory results published in ChEMBL document CHEMBL1132947, “Synthesis and biological evaluation of 2'-carbamate-linked and 2'-carbonate-linked prodrugs of paclitaxel: selective activation by the tumor-associated protease plasmin” (J Med Chem, 2000).
# What was measured:
# Format in all cases: functional, cell-based
# Settings in all cases: Homo sapiens
# A498 = test: Cytotoxicity against A498 Tumor cell line in SRB Cell viability test
# Procedure, shortened: (§1)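 Human tumor cell lines exposed to (pro)drug for 5 days; growth measured by microculture sulforhodamine B assay. ID50 = concentration giving 50% growth inhibition versus untreated control cultures, reported in ng/mL. Experiments run in quadruplicate and results averaged.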
# EVSA-T = test: Cytotoxicity against EVSA-T Tumor cell line in SRB Cell viability test; procedure, shortened: as §1
# NCI-H226 = test: Cytotoxicity against H226 Tumor cell line in SRB Cell viability test; procedure, shortened: as §1
# IGROV-1 = test: Cytotoxicity against IGROV Tumor cell line in SRB Cell viability test; procedure, shortened: as §1
# M19-MEL = test: Cytotoxicity against M19 Tumor cell line in SRB Cell viability test; procedure, shortened: as §1
# MCF7 = test: Cytotoxicity against MCF-7 Tumor cell line in SRB Cell viability test; procedure, shortened: as §1
# WiDr = test: Cytotoxicity against WIDR Tumor cell line in SRB Cell viability test; procedure, shortened: as §1
Compound,IC50 (A498),IC50 (EVSA-T),IC50 (NCI-H226),IC50 (IGROV-1),IC50 (M19-MEL),IC50 (MCF7),IC50 (WiDr)
CC(=O)O[C@H]1C(=O)[C@@]2(C)[C@H]([C@H](OC(=O)c3ccccc3)[C@]3(O)CC(OC(=O)[C@H](OC(=O)N(C)CCN(C)C(=O)[C@H](CCCCN)NC(=O)[C@H](CC(C)C)NC(=O)[C@H](N)C(C)C)C(NC(=O)c4ccccc4)c4ccccc4)C(C)=C1C3(C)C)[C@]1(OC(C)=O)CO[C@@H]1C[C@@H]2O.Cl.Cl (stereo not given in full),0.045 µg/mL,0.0052 µg/mL,0.025 µg/mL,0.026 µg/mL,0.024 µg/mL,0.0069 µg/mL,0.011 µg/mL
CC(=O)O[C@H]1C(=O)[C@@]2(C)[C@H]([C@H](OC(=O)c3ccccc3)[C@]3(O)CC(OC(=O)[C@H](OC(=O)NCCNC(=O)[C@H](CCCCN)NC(=O)[C@H](Cc4ccccc4)NC(=O)[C@@H](C)N)C(NC(=O)c4ccccc4)c4ccccc4)C(C)=C1C3(C)C)[C@]1(OC(C)=O)CO[C@@H]1C[C@@H]2O.Cl.Cl (stereo not given in full),0.04 µg/mL,0.011 µg/mL,0.041 µg/mL,0.019 µg/mL,0.045 µg/mL,0.016 µg/mL,0.013 µg/mL
CC(=O)O[C@H]1C(=O)[C@@]2(C)[C@H]([C@H](OC(=O)c3ccccc3)[C@]3(O)CC(OC(=O)[C@H](OC(=O)OCc4ccc(NC(=O)[C@H](CCCCN)NC(=O)[C@H](CC(C)C)NC(=O)[C@H](N)C(C)C)cc4)C(NC(=O)c4ccccc4)c4ccccc4)C(C)=C1C3(C)C)[C@]1(OC(C)=O)CO[C@@H]1C[C@@H]2O.Cl.Cl (stereo not given in full),> 0.06 µg/mL,0.0093 µg/mL,0.016 µg/mL,0.027 µg/mL,0.02 µg/mL,0.0092 µg/mL,0.011 µg/mL
CC(=O)O[C@H]1C(=O)[C@@]2(C)[C@H]([C@H](OC(=O)c3ccccc3)[C@]3(O)C[C@H](OC(=O)[C@H](O)[C@@H](NC(=O)c4ccccc4)c4ccccc4)C(C)=C1C3(C)C)[C@]1(OC(C)=O)CO[C@@H]1C[C@@H]2O [PACLITAXEL],< 0.003 µg/mL,< 0.003 µg/mL,< 0.003 µg/mL,0.01 µg/mL,< 0.003 µg/mL,< 0.003 µg/mL,< 0.003 µg/mL
CC(=O)O[C@H]1C(=O)[C@@]2(C)[C@H]([C@H](OC(=O)c3ccccc3)[C@]3(O)CC(OC(=O)[C@H](OC(=O)N(C)CCN(C)C(=O)[C@H](CCCCN)NC(=O)[C@H](Cc4ccccc4)NC(=O)[C@@H](C)N)C(NC(=O)c4ccccc4)c4ccccc4)C(C)=C1C3(C)C)[C@]1(OC(C)=O)CO[C@@H]1C[C@@H]2O.Cl.Cl (stereo not given in full),0.038 µg/mL,0.0072 µg/mL,0.021 µg/mL,0.011 µg/mL,0.017 µg/mL,0.0066 µg/mL,0.01 µg/mL
